Consider 97 compounds from ChEMBL document CHEMBL4513216, “Probing the Open Global Health Chemical Diversity Library for Multistage-Active Starting Points for Next-Generation Antimalarials” (ACS Infect Dis, 2020).

This data set can be described thus: Toxicity liver stage against HepG2, at 10uM. It is filed as cell-based. Conditions: human, HepG2-A16-CD81EGFP cells; read-out: INHIBITION
The arrangement: test concentration 10 uM, cell line HepG2-A16-CD81EGFP. Put shortly:
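Uninfected HepG2-A16-CD81EGFP cells, 3 × 10^3 per well, 1536-well, plated on prespotted compound at 10 μM final, parasite-free screening media added to match infected plates; puromycin 10 μM positive, DMSO 0.5% negative; run in parallel with 48 h PbLuc assay at 37 °C, 5% CO2; viability by CellTiter-Glo luminescence, normalized to controls.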
Take `COCCCN1CCN(C(=O)C(c2cccc(F)c2)N(C)C)CC1` (configuration not stated): the cytotoxicity at 10 µM is -13.1%.
On to `c1cncc(OC[C@]23COC[C@H]2CN(Cc2ccsc2)C3)c1`, for which the cytotoxicity at 10 µM worked out at 14.7%.
Take `Cc1nsc(NCc2ccc(CS(=O)(=O)NC(C)C)cc2)n1`: the cytotoxicity at 10 µM was -2.8%.
For `Cc1nc(C)c(C(C)NCc2cnc(N3CCOCC3)nc2)s1` (configuration not stated), the cytotoxicity at 10 µM was -4.76%.
The figure for `Cc1nc(CN2CCCC3(CCN(c4cccnc4)C3=O)C2)cs1` (configuration not stated) is 0.574%.
Regarding `CCn1nccc1CNc1nc(N)nc2c1nc(C)n2C`, the cytotoxicity at 10 µM was -8.13%.
Under `COCCN(CCOC)C(=O)c1ccc(Cn2nc(C)cc2C)cc1` stands -5.15%.
Consider `Cc1ncsc1-c1nnc(C2CCN(Cc3ccc(Cl)cc3)CC2)o1`, for which the cytotoxicity at 10 µM is -4.41%.
For the compound `CCc1noc(C)c1C(=O)Nc1cnn(CC(=O)NC2CCCC2)c1`, the cytotoxicity at 10 µM is -3.08%.
The figure for `COc1ccc(CN2CCC(c3cc(O)nc(C)n3)C2)c(F)c1` (configuration not stated) is 0.442%.
Under `Cc1nc(CN2C(=O)C[C@@H]3[C@@H]2CCN3CC2CCOCC2)cs1` stands -135%; under `Cc1cc(=O)n(C)cc1NC(=O)CC1CCC1`, -9.64%; under `Cc1ncccc1CNCC1CCN(CC(C)O)CC1` (configuration not stated), -5.59%.
Regarding `CC(C)NC(=O)[C@H]1C[C@H]2CN(C(=O)NCc3ccccc3)C[C@@H]1O2`, the cytotoxicity at 10 µM stood at 5.5%.
As for `O=S(=O)(NCc1ccc(S(=O)(=O)N2CCCC2)s1)c1cc(Cl)cc(Cl)c1`, the cytotoxicity at 10 µM was -11.1%.
Take `O=C1CC(c2cccnc2)c2c(c(C(=O)O)cn2-c2cccc(F)c2)N1` (configuration not stated): the cytotoxicity at 10 µM was -0.585%.
The figure for `CS(=O)(=O)CCN1C[C@H](NC(=O)c2cnc(O)cn2)[C@@H](C2CC2)C1` is 9.24%; for `Cc1nc(CC(C)C)sc1C(=O)N1CCC(C2(C)OCCO2)CC1` it is 4.21%.
The figure for `FC1(F)CCN(Cc2ccncc2)CC12CCN(Cc1ccccn1)C2` (configuration not stated) is 10.2%.
The figure for `CCc1nc2n(n1)CC(NCc1ncc(-c3ccccc3)o1)CC2` (configuration not stated) is -3.91%.
For `COCCC(=O)NCCc1nc(N(C)C)ncc1-c1ccncc1`, the cytotoxicity at 10 µM was determined as 1.68%.
For the compound `CCc1noc(C(C)N(C)CC(=O)Nc2ccc(Br)cc2C)n1` (configuration not stated), the cytotoxicity at 10 µM turned out to be 19.6%.
Turning to `Cc1ccc(CC(=O)N2CCCC(n3ccnc3C(C)C)C2)cn1` (configuration not stated), the cytotoxicity at 10 µM is -5.11%.
Take `OCc1cc2ccccc2nc1N1CCCCC1`: the cytotoxicity at 10 µM worked out at 14.1%.
Consider `Cc1ccccc1-n1ccnc1S(=O)(=O)Cc1nsc(N(C)C)n1`, for which the cytotoxicity at 10 µM came to 2.56%.
Under `COCc1nc(C(=O)N2CCCCC2Cn2cc(C)cn2)cs1` (configuration not stated) stands 3.18%; under `Cc1nnc(CN(C)CCCOc2ccc(Cl)cc2)o1`, -1.69%.
Under `O=C(N[C@H]1COC[C@@H]1N1CCCC1)c1c[nH]nc1C1CCCCC1` stands -5.59%; under `CC(C)C1CN(C(=O)c2ccncc2)CCS1` (configuration not stated), 9.72%; under `CCn1ccnc1C1CCN(Cc2cccc(Cl)c2)CC1`, -9.45%.
The figure for `Cc1nsc(NC(=O)NC2CCCN(C)C2)n1` (configuration not stated) is -17.1%; for `CCCc1ccc(C(=O)N2CCc3c(nc(N(C)C)[nH]c3=O)C2)cc1` it is 8.7%.
For the compound `Cc1ccc(C(=O)N2CCC3(CCC(C(=O)NCC4CC4)O3)CC2)o1` (configuration not stated), the cytotoxicity at 10 µM was found to be 6.85%.
Take `Cc1nn(C)c(C)c1C1CCCN1C(=O)c1ccc(C(N)=O)cn1` (configuration not stated): the cytotoxicity at 10 µM was -4.34%.
Under `Cc1nn(C)c(C)c1NC(=O)CN1CCc2c(nc(C(C)C)n2C)C1` stands -8.02%; under `O=C(C[S+]([O-])Cc1csc(C2CCCC2)n1)Nc1ccccc1` (configuration not stated), -42.3%; under `CCc1ccc(NC(=O)N2C[C@H]3CC[C@@]4(N=C(C)N(C)C4=O)[C@H]3C2)cc1`, 11%.
As for `Cc1ncc(C(=O)NCCNc2ncccc2C#N)s1`, the cytotoxicity at 10 µM is -8.18%.
`COc1cc(N2CCC[C@]3(C(=O)O)CN(C(C)C)C[C@@H]3C2)ncn1`: the cytotoxicity at 10 µM was found to be 4.14%.
Under `O=C(CC1CCCC1)NCCn1ccc(-c2ccccn2)n1` stands 5.5%.
For `O=C(Cn1ccnc1)N1C[C@@H]2CC[C@H](Oc3ccccc3)[C@@H]2C1`, the cytotoxicity at 10 µM was -3.71%.
As for `CC(=O)N1CCC2(CC1)CC(NC(=O)N(C)C)c1cc(C)ccc12` (configuration not stated), the cytotoxicity at 10 µM worked out at 4.3%.
In the case of `CC(C)CC1(C(=O)NCCc2nncn2C2CC2)CCC1`, the cytotoxicity at 10 µM was -1.06%.
Regarding `Cc1ccc(CC(=O)N2CCN(CC(O)C(C)(C)C)CC2)cn1` (configuration not stated), the cytotoxicity at 10 µM was -4.51%.
The figure for `Cc1csc2ncc(-c3ccnc(N4CCC[C@@H]4CO)n3)c(=O)n12` is -11.3%; for `CC(C)CC(C)NC1CCN(c2cccc(-c3cscn3)c2)CC1` (configuration not stated) it is -56.8%; for `Cc1csc(N2CCN(Cc3ccccn3)CC2)n1` it is 6.14%.
In the case of `Cc1cnn(-c2ccc(C(=O)N3CCN(C)CC3C)cc2)c1` (configuration not stated), the cytotoxicity at 10 µM worked out at 5.16%.
Under `O=C1OCCN1Cc1ccc(C(F)(F)F)cc1F` stands -0.419%; under `O=S(=O)(Cc1c(F)cccc1Cl)NCCCN1CCCCCC1`, -10%.
Under `Cc1cn2nc(N3CCCC3C(=O)N3CCOCC3)sc2n1` (configuration not stated) stands -3%; under `Nc1c(N2CCCC2)ncnc1N1CCOCC1`, 12.8%; under `Cc1nn(C)c(Cl)c1C1CCCN1C(=O)c1cnc[nH]1` (configuration not stated), -2.11%.
For `O=C(NCCC(=O)N1CCCc2ccccc21)c1ccc(F)cc1F`, the cytotoxicity at 10 µM was -10.1%.
As for `CCc1ccc(CN2CCN(CCOC)[C@@H]3CS(=O)(=O)C[C@@H]32)cc1`, the cytotoxicity at 10 µM is -5.72%.
The figure for `CC(C)C1CN(C(=O)c2ccc(N3CCCC3)nc2)CCS1` (configuration not stated) is -4.81%.
The figure for `COc1ccccc1N1CCN(C(=O)Cn2nc(C)c(Cl)c2C)CC1` is 0.808%.
`Cn1cc(-c2nc(CN3CCn4c(nnc4C4CC4)C3)cs2)cn1`: the cytotoxicity at 10 µM is -1.07%.
Under `COCCc1noc(CN(C)C2CCCN(c3cccnn3)C2)n1` (configuration not stated) stands -8.64%; under `Cc1n[nH]c2c1C(c1ccc(O)cc1)SCC(=O)N2` (configuration not stated), 10.6%; under `CCOCC(=O)NC1(c2cccc(Br)c2)CC1`, -11.3%.
Under `CS(=O)(=O)N1CCc2c(nnn2CC2CC2)C1COCC1CC1` (configuration not stated) stands -3.15%; under `N#Cc1ccc(N2CCCN(CCCn3cncn3)CC2)cc1`, -8.9%; under `COc1ccc(C(=O)NS(=O)(=O)c2cncc(Br)c2)cc1OC`, 4.36%.
The figure for `CN(C)CC(=O)N1CC(c2nn(C)c3nccnc23)C1` is -6.26%.
Turning to `Cc1csc(C(C)(C)NCCCS(C)(=O)=O)n1`, the cytotoxicity at 10 µM is 6.11%.
Regarding `O=C(N[C@H]1CN(Cc2ccsc2)[C@@H]2CCCO[C@H]12)C1CC1`, the cytotoxicity at 10 µM was determined as 4.62%.
Under `O=C(NCCN1CCc2ccccc2C1)c1scnc1Cl` stands -4.84%; under `CCn1cc(S(=O)(=O)N2CCCCCC2c2cc(C)no2)cn1` (configuration not stated), 8.24%; under `Cn1ccc(CNC(=O)N2CCCC3(C2)OCCO3)c1`, 7.6%.
Under `O=C(CNC(=O)c1c(F)cccc1Cl)Nc1ccc(F)cn1` stands 8.46%.
Under `Cc1nn(C(=O)c2cccnc2)c(C)c1C` stands -8.62%; under `CCCn1nc(C2CCNCC2)n(Cc2ccccc2)c1=O`, -12.9%.
On to `O=C(Nc1ccc(Br)cc1F)c1cc(CN2CCOCC2)on1`, for which the cytotoxicity at 10 µM stood at 6.39%.
For `Fc1cnc(N2CCC3(CCCN(c4nncs4)C3)C2)nc1` (configuration not stated), the cytotoxicity at 10 µM amounted to 2.15%.
Under `Cc1ccc(-c2nc(CC3CCN(C)CC3)no2)cc1N1CCNC1=O` stands -11.8%.
For `CN(C)c1ncc(CNC(=O)Nc2ccccc2C(F)(F)F)n1C`, the cytotoxicity at 10 µM was -55.3%.
Under `Cc1nc(CCN2CCC(Oc3ccccc3F)CC2)c(C)s1` stands 7.08%; under `CC(C)NC(=O)C[C@@H]1CCNC[C@@H]1Cc1cc(-c2ccccc2)on1`, -0.626%.
With `c1cnnc(N2CCCC(NCc3cn4ccccc4n3)C2)c1` (configuration not stated), the cytotoxicity at 10 µM was -5.87%.
As to `CC(C)NC(=O)CNC(C)c1c(F)cccc1Cl` (configuration not stated), the cytotoxicity at 10 µM turned out to be 7.22%.
Under `Cc1c(C)n2c(SCC(=O)N3CCCCC3)nnc2[nH]c1=O` stands 3.33%; under `CCc1cc(NCCNc2ccncc2C)n2nc(C)c(C)c2n1`, 3.29%.
For `COc1ccc(C)cc1-n1cnnc1CC1CCNCC1`, the cytotoxicity at 10 µM is -11.4%.
`CCN1CCNC(=O)C12CCN(S(=O)(=O)c1ccc(OC)cc1)CC2`: the cytotoxicity at 10 µM was 0.699%.
`O=C(CNC(=O)c1ccccc1F)NCc1ccccn1`: the cytotoxicity at 10 µM is -0.575%.
Under `CC(COc1ccccc1)NCc1nc(-c2cccnc2)no1` (configuration not stated) stands -14.1%.
Take `Cc1ccc(N2CCCC(N(C)c3ncnc4c3CCC4)C2)nn1` (configuration not stated): the cytotoxicity at 10 µM is 6.86%.
Under `O=C(Cc1cccnc1)N1CCCC(n2cncn2)C1` (configuration not stated) stands -13.1%; under `COC(=O)CN1CCC(C(F)(F)F)CC1`, 8.12%.
Under `CCOc1ccc(C(=O)N(Cc2cnn(C)c2)C(C)C)cc1` stands 13.4%.
On to `Cc1nnc(N2CCc3cnc(C(C)C)nc3C2)c(C#N)c1C`, for which the cytotoxicity at 10 µM is -143%.
The figure for `COC(=O)Cn1c(C)cc(=O)c2cc(F)ccc21` is 2.63%.
Under `Cc1cc(N2CCCN(c3nc(C)nc(C)c3C)CC2)ccn1` stands -13.1%; under `CN(Cc1cc[nH]n1)C(=O)c1cn(Cc2ccccc2Cl)nn1`, 7.59%.
Under `COc1ccccc1CC(=O)NS(=O)(=O)c1cncc(Br)c1` stands -12.7%.
For the compound `CNc1nc2cn(C3CCCC3)c(=O)c-2c[nH]1`, the cytotoxicity at 10 µM was determined as 7.17%.
